{
  "source": "ChEMBL document CHEMBL5724801",
  "about": "“EUbOPEN Chemogenomics Library - Multiplex” (2024)",
  "note": "Values joined by “and” are separate entries in the source; they are usually repeats but may differ in a detail not shown here. Equal values may be shown once.",
  "data": [
    {"test_system": "Fibroblast", "test": "(§1) Multiplex assay against human fibroblast", "type": "toxicity, cell-based", "conditions": "12 h, 1 µM, compound concentration 1 uM", "procedure,_shortened": "(§2)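 Per cents of healthy-nucleus cells form the tubulin, mitochondrial-mass and membrane-permeability phenotype values. Live cells were stained at seeding with Hoechst33342, BioTracker Green Microtubule Cytoskeleton Dye, MitoTracker Red and Annexin V Alexa Fluor 680. After compound addition they were imaged on a CQ1 microscope at 37°C and 5% CO2, and CellPathfinder machine-learning gating split them into Hoechst high-intensity objects or normal cells, normal cells into healthy, pyknosed or fragmented nuclei, and pyknosed cells into mitotic or apoptotic.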", "units": {"Population Hoechst High Intensity Objects (%)": "%", "Population Normal (%)": "%"}, "values": [
      {"smiles": "Cc1cc(Nc2ncc(Cl)c(Nc3ccccc3S(=O)(=O)C(C)C)n2)c(OC(C)C)cc1C1CCNCC1", "note": "[CERITINIB]", "Population Apoptotic (%)": "11.76% and 21.15%", "Population Fragmented Nuclei (%)": "7.37% and 5.85%", "Population Healthy Nuclei (%)": "53.46% and 68.78%", "Population Hoechst High Intensity Objects (%)": 0, "Population Membrane Permeable-Phenotype (%)": "4.31% and 0.71%", "Population Mitochondria Different-Phenotype (%)": "43.1% and 31.21%", "Population Mitotic Cells (%)": "88.24% and 78.85%", "Population Normal (%)": 100, "Population Pyknosed Nuclei (%)": "39.17% and 25.37%", "Population Tubulin-Different-Phenotype (%)": "63.79% and 60.99%", "Total Cell Count": "217 and 205"},
      {"smiles": "Cc1c(Cc2ccc3ccccc3n2)c2cc(F)ccc2n1CC(=O)O", "note": "[TIMAPIPRANT]", "Population Apoptotic (%)": "41% and 33%", "Population Fragmented Nuclei (%)": "12% and 28%", "Population Healthy Nuclei (%)": "67% and 49%", "Population Hoechst High Intensity Objects (%)": 5, "Population Membrane Permeable-Phenotype (%)": "1% and 9%", "Population Mitochondria Different-Phenotype (%)": "7% and 4%", "Population Mitotic Cells (%)": "58% and 66%", "Population Normal (%)": 94, "Population Pyknosed Nuclei (%)": "19% and 22%", "Population Tubulin-Different-Phenotype (%)": "26% and 43%", "Total Cell Count": "171 and 142"}
    ]},
    {"test_system": "Fibroblast", "test": "as §1", "type": "toxicity, cell-based", "conditions": "12 h, 10 µM, compound concentration 10 uM", "procedure,_shortened": "as §2", "values": [
      {"smiles": "Cc1cc(Nc2ncc(Cl)c(Nc3ccccc3S(=O)(=O)C(C)C)n2)c(OC(C)C)cc1C1CCNCC1", "note": "[CERITINIB]", "Population Apoptotic (%)": "42.37% and 52.35%", "Population Fragmented Nuclei (%)": "13.51% and 3.96%", "Population Healthy Nuclei (%)": "22.7% and 22.28%", "Population Hoechst High Intensity Objects (%)": "0%", "Population Mitochondria Different-Phenotype (%)": "7.14% and 6.67%", "Population Mitotic Cells (%)": "57.63% and 47.65%", "Population Normal (%)": "100%", "Population Pyknosed Nuclei (%)": "63.78% and 73.76%", "Population Tubulin-Different-Phenotype (%)": "38.1% and 77.78%", "Total Cell Count": "185 and 202"},
      {"smiles": "Cc1c(Cc2ccc3ccccc3n2)c2cc(F)ccc2n1CC(=O)O", "note": "[TIMAPIPRANT]", "Population Apoptotic (%)": "66% and 53%", "Population Fragmented Nuclei (%)": "13% and 26%", "Population Healthy Nuclei (%)": "77% and 53%", "Population Hoechst High Intensity Objects (%)": "2% and 5%", "Population Membrane Permeable-Phenotype (%)": "0% and 1%", "Population Mitochondria Different-Phenotype (%)": "7%", "Population Mitotic Cells (%)": "33% and 46%", "Population Normal (%)": "97% and 95%", "Population Pyknosed Nuclei (%)": "8% and 19%", "Population Tubulin-Different-Phenotype (%)": "35% and 43%", "Total Cell Count": "147 and 160"}
    ]},
    {"test_system": "Fibroblast", "test": "as §1", "type": "toxicity, cell-based", "conditions": "24 h, 1 µM, compound concentration 1 uM", "procedure,_shortened": "as §2", "values": [
      {"smiles": "Cc1cc(Nc2ncc(Cl)c(Nc3ccccc3S(=O)(=O)C(C)C)n2)c(OC(C)C)cc1C1CCNCC1", "note": "[CERITINIB]", "Population Apoptotic (%)": "20% and 32.43%", "Population Fragmented Nuclei (%)": "9.43% and 7.69%", "Population Healthy Nuclei (%)": "68.03% and 74.52%", "Population Hoechst High Intensity Objects (%)": "0%", "Population Membrane Permeable-Phenotype (%)": "4.22% and 0%", "Population Mitochondria Different-Phenotype (%)": "29.52% and 27.74%", "Population Mitotic Cells (%)": "80% and 67.57%", "Population Normal (%)": "100%", "Population Pyknosed Nuclei (%)": "22.54% and 17.79%", "Population Tubulin-Different-Phenotype (%)": "62.05% and 63.23%", "Total Cell Count": "244 and 208"},
      {"smiles": "Cc1c(Cc2ccc3ccccc3n2)c2cc(F)ccc2n1CC(=O)O", "note": "[TIMAPIPRANT]", "Population Apoptotic (%)": "33% and 47%", "Population Healthy Nuclei (%)": "73% and 52%", "Population Hoechst High Intensity Objects (%)": "1% and 5%", "Population Membrane Permeable-Phenotype (%)": "3% and 7%", "Population Mitochondria Different-Phenotype (%)": "2% and 4%", "Population Mitotic Cells (%)": "66% and 52%", "Population Normal (%)": "98% and 94%", "Population Pyknosed Nuclei (%)": "17%", "Population Tubulin-Different-Phenotype (%)": "26% and 38%", "Total Cell Count": "158 and 142"}
    ]},
    {"test_system": "Fibroblast", "test": "as §1", "type": "toxicity, cell-based", "conditions": "24 h, 10 µM, compound concentration 10 uM", "procedure,_shortened": "as §2", "values": [
      {"smiles": "Cc1cc(Nc2ncc(Cl)c(Nc3ccccc3S(=O)(=O)C(C)C)n2)c(OC(C)C)cc1C1CCNCC1", "note": "[CERITINIB]", "Population Apoptotic (%)": "65.28% and 58.33%", "Population Fragmented Nuclei (%)": "19.9% and 22.16%", "Population Healthy Nuclei (%)": "43.37% and 59.28%", "Population Hoechst High Intensity Objects (%)": "0%", "Population Mitochondria Different-Phenotype (%)": "12.94% and 7.83%", "Population Mitotic Cells (%)": "34.72% and 41.67%", "Population Normal (%)": "100%", "Population Pyknosed Nuclei (%)": "36.73% and 18.56%", "Population Tubulin-Different-Phenotype (%)": "37.65% and 81.74%", "Total Cell Count": "196 and 194"},
      {"smiles": "Cc1c(Cc2ccc3ccccc3n2)c2cc(F)ccc2n1CC(=O)O", "note": "[TIMAPIPRANT]", "Population Apoptotic (%)": "66% and 52%", "Population Fragmented Nuclei (%)": "14% and 29%", "Population Healthy Nuclei (%)": "77% and 58%", "Population Hoechst High Intensity Objects (%)": "2% and 7%", "Population Membrane Permeable-Phenotype (%)": "0% and 3%", "Population Mitochondria Different-Phenotype (%)": "6% and 10%", "Population Mitotic Cells (%)": "33% and 47%", "Population Normal (%)": "97% and 92%", "Population Pyknosed Nuclei (%)": "8% and 12%", "Population Tubulin-Different-Phenotype (%)": "30% and 52%", "Total Cell Count": "150 and 164"}
    ]},
    {"test_system": "Fibroblast", "test": "as §1", "type": "toxicity, cell-based", "conditions": "48 h, 1 µM, compound concentration 1 uM", "procedure,_shortened": "as §2", "values": [
      {"smiles": "Cc1cc(Nc2ncc(Cl)c(Nc3ccccc3S(=O)(=O)C(C)C)n2)c(OC(C)C)cc1C1CCNCC1", "note": "[CERITINIB]", "Population Fragmented Nuclei (%)": "13.85% and 7.43%", "Population Healthy Nuclei (%)": "77.7% and 84.65%", "Population Hoechst High Intensity Objects (%)": "0%", "Population Membrane Permeable-Phenotype (%)": "1.74% and 1.75%", "Population Mitochondria Different-Phenotype (%)": "11.74% and 9.94%", "Population Mitotic Cells (%)": "88% and 50%", "Population Normal (%)": "100%", "Population Pyknosed Nuclei (%)": "8.45% and 7.92%", "Population Tubulin-Different-Phenotype (%)": "36.09% and 50.88%", "Total Cell Count": "296 and 202"},
      {"smiles": "Cc1c(Cc2ccc3ccccc3n2)c2cc(F)ccc2n1CC(=O)O", "note": "[TIMAPIPRANT]", "Population Apoptotic (%)": "72% and 61%", "Population Fragmented Nuclei (%)": "15% and 36%", "Population Healthy Nuclei (%)": "72% and 48%", "Population Hoechst High Intensity Objects (%)": "7% and 6%", "Population Membrane Permeable-Phenotype (%)": "0% and 2%", "Population Mitochondria Different-Phenotype (%)": "2% and 1%", "Population Mitotic Cells (%)": "27% and 38%", "Population Normal (%)": "92% and 94%", "Population Pyknosed Nuclei (%)": "12% and 14%", "Population Tubulin-Different-Phenotype (%)": "25% and 34%", "Total Cell Count": "162 and 150"}
    ]},
    {"test_system": "Fibroblast", "test": "as §1", "type": "toxicity, cell-based", "conditions": "48 h, 10 µM, compound concentration 10 uM", "procedure,_shortened": "as §2", "values": [
      {"smiles": "Cc1cc(Nc2ncc(Cl)c(Nc3ccccc3S(=O)(=O)C(C)C)n2)c(OC(C)C)cc1C1CCNCC1", "note": "[CERITINIB]", "Population Apoptotic (%)": "73.33% and 50%", "Population Fragmented Nuclei (%)": "20.63% and 58.73%", "Population Healthy Nuclei (%)": "71.43% and 38.1%", "Population Hoechst High Intensity Objects (%)": "0%", "Population Mitotic Cells (%)": "26.67% and 50%", "Population Normal (%)": "100%", "Population Pyknosed Nuclei (%)": "7.94% and 3.17%", "Population Tubulin-Different-Phenotype (%)": "31.85% and 58.33%", "Total Cell Count": 189},
      {"smiles": "Cc1c(Cc2ccc3ccccc3n2)c2cc(F)ccc2n1CC(=O)O", "note": "[TIMAPIPRANT]", "Population Apoptotic (%)": "66% and 60%", "Population Fragmented Nuclei (%)": "18% and 30%", "Population Healthy Nuclei (%)": "75% and 59%", "Population Hoechst High Intensity Objects (%)": "5% and 2%", "Population Membrane Permeable-Phenotype (%)": "0% and 1%", "Population Mitochondria Different-Phenotype (%)": "3% and 1%", "Population Mitotic Cells (%)": "33% and 40%", "Population Normal (%)": "94% and 97%", "Population Pyknosed Nuclei (%)": "6% and 9%", "Population Tubulin-Different-Phenotype (%)": "31% and 37%", "Total Cell Count": "152 and 157"}
    ]}
  ]
}
